From PubChem BioAssay
In the library only some 3.7% were active in any assay of this set; here they are far more common.
TAAR1 ag: human TAAR1 agonists, primary screen, Fluo-8 calcium fluorescence, CHO RD-HGA16 cells | Trace amine-associated receptor 1 (Homo sapiens), Q96RJ0 | activation, % at 3 µM | vehicle wells 0%, saturating PEA agonist 100% | actives 0.99% (n = 360,000);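 active = activation above the mean activation of all test compounds in the run plus 3 SD, cut at about 38% in these data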
Target sequence (Q96RJ0 whole entry, looked up): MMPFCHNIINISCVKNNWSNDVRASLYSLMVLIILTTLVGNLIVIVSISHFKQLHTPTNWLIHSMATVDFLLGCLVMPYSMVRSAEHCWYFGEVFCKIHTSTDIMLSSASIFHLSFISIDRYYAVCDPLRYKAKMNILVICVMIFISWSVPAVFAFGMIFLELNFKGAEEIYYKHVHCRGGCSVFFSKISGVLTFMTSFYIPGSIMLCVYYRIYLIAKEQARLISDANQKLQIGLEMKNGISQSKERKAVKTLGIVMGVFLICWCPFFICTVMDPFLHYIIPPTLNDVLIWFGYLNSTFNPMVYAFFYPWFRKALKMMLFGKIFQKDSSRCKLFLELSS
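Benchmarks: low control DMSO, high control PEA (EC100); System: CHO RD-HGA16 cells carrying human TAAR1 plus Gα16; Detection: Fluo-8 fluorescence, 5 s baseline then 140 s kinetic read; Schedule: 17-24 h plating, Fluo-8 75 min 37 °C, 30 min RT; Read-out basis: % activation from peak over basal fluorescence ratio, DMSO-to-PEA scaled.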
HCV NS3 hel inh: inhibitors of HCV NS3 helicase, primary screen, biochemical, Cy5 molecular beacon fluorescence; actives 0.56% (n = 290,000); NS3 helicase DNA unwinding; inhibition, % at 10.9 µM; Hepatitis C virus NS3 helicase; AID 1800, 2009;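 active = inhibition above the mean of all tested compounds plus 3 SD, set per campaign, cut at about 35% in these data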;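 also: 0% = DMSO wells and 100% = thioflavine S control wells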
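Material: hepatitis C virus NS3 helicase domain fragment enzyme; measured by: Cy5 fluorescence, 0 and 60 min reads; control set: DMSO and thioflavine S; incubation: 60 min unwinding reaction at 25 °C after ATP addition; read-out basis: % inhibition from 60/0 min fluorescence ratio, DMSO 0%, thioflavine S 100%; repeats: singlicate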
rCAG RNA binder: binders of r(CAG) RNA repeats, primary screen, biochemical, fluorescence. r(CAG) RNA repeat, TO-PRO-1 dye displacement fluorescence. inhibition, % at 3 µM. actives 1.3% (n = 370,000). AID 651821, 2012;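 active = inhibition above the plate cutoff, the mean of all test compounds on that plate plus 3 SD, cut at about 35% in these data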;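 also: 0% = DMSO alone and 100% = 100 µM mitoxantrone as full dye displacement; higher means more dye released from RNA so lower well fluorescence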
core dimer inh: inhibitors of HCV core protein dimerization, primary screen, biochemical, TR-FRET, high-throughput; actives 0.33% (n = 300,000); TR-FRET GST/Flag-core106 dimerization, 1536-well; AID 1899, 2009; inhibition, % at 5 µM;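 active = inhibition above the mean of all tested compounds plus 3 SD, set per screening campaign, cut at about 45% in these data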
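Assay system: tagged HCV core106 pair (GST and Flag); medium: KF-containing HEPES buffer, pH 7.45, DTT, CHAPS, BSA; also added: Eu donor and XL665 acceptor anti-tag antibodies; dosing: 5 µM single dose; timing: compound-protein-antibody incubation 4 h at 22.5 °C; signal: TR-FRET 671 and 617 nm emission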
TAAR1 antag: human TAAR1 antagonists, primary screen, Fluo-8 calcium fluorescence, CHO RD-HGA16 cells; Trace amine-associated receptor 1 (Homo sapiens), Q96RJ0; antagonist; inhibition, % at 3 µM; actives 1.5% (n = 360,000);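 active = inhibition above a per-plate cutoff, the mean inhibition of test compounds on that plate plus 3 SD, cut at about 49% in these data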;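 also: 0% = DMSO plus EC80 beta-PEA response and 100% = DMSO alone without agonist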
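Material: CHO RD-HGA16 cells bearing hTAAR1; compound dosing: one-point dosing, 3 µM nominal final; schedule: dye loading 75 min at 37 °C, then 30 min room temperature; measured by: calcium fluorescence with Fluo-8; control set: vehicle and agonist controls; replication: n of 1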
rCAG binder conf: small molecules binding CAG repeat RNA – biochemical, fluorescence, confirmation; inhibition, % at 3 µM; shares compounds with rCAG RNA binder; r(CAG) RNA repeat, TO-PRO-1 dye displacement fluorescence; AID 652065, 2013; actives 70% (n = 4,300);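 active = inhibition above a per-plate cutoff, the mean inhibition of sample wells plus 3 SD, cut at about 35% in these data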;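 also: loss of TO-PRO-1 fluorescence as compound displaces dye from 1x1 AA loop RNA; 0% = DMSO only wells and 100% = 100 µM mitoxantrone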
dCAG dye counter: displacement of TO-PRO-1 from CAG DNA duplex, counter-screen for rCAG RNA repeat binder project, biochemical, fluorescence, TO-PRO-1 dye, d(CAG) DNA oligo; d(CAG) DNA oligo TO-PRO-1 dye displacement; AID 652068, 2013; inhibition, % at 3 µM; actives 94% (n = 4,300); shares compounds with rCAG RNA binder;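 active = inhibition above its plate's cutoff, the mean test-well inhibition plus 3 SD, cut at about 4.8% in these data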;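 also: 0% = DNA dye mix with DMSO and 100% = 100 µM mitoxantrone; hits displace the dye from DNA and so lower well fluorescence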
The depositor's hits bear a star; . = no result given.

SMILES | TAAR1 ag | HCV NS3 hel inh | rCAG RNA binder | core dimer inh | TAAR1 antag | rCAG binder conf | dCAG dye counter
Cc1ccc(-n2c(SCC(=O)c3ccc(O)c(O)c3)nnc2-c2ccccc2)cc1 | . | . | 39* | . | . | 37* | 15*
O=C(CCCN1C(=O)c2ccccc2C1=O)Nc1sc2c(c1C(=O)NCc1ccco1)CCC2 | -3 | 9 | 8 | 18 | -31 | . | .
CC(=O)CC[C@@H]1CC[C@]2(CCCN(C(=O)c3ccco3)C2)O1 | . | . | 2 | . | . | . | .
O=C(/C=C/c1ccccc1)c1cc(Br)ccc(=O)c1O | 41* | 20 | 51* | 8 | 54* | 41* | 17*
O=C1NC(=Nc2ccccc2Cl)S/C1=C\c1cccc([N+](=O)[O-])c1 | -2 | 27 | 54* | 19 | 14 | 67* | 26*
COc1ccc2[nH]c(C(=O)O)c(NS(=O)(=O)c3ccc(C)c(C)c3)c2c1 | 0 | 4 | 44* | 4 | 2 | 24 | 5.9*
O=C(O)CCC(=O)Nc1ccc(-c2csc(Nc3cccc4ccccc34)n2)cc1 | -1 | . | 49* | . | 16 | 49* | 18*
Cc1noc(NS(=O)(=O)c2ccc(NC(=O)C34CC5CC(C3)CC(n3cnc(Br)n3)(C5)C4)cc2)c1C | 2 | 13 | 41* | -8 | 3 | 29 | 7.6*
CCOC(=O)c1c(-c2ccc(C)cc2)csc1NC(=O)/C(C#N)=C/c1ccc(O)c(OC)c1 | 25 | 29 | 37* | . | 15 | 74* | 48*
O=C1CC(N2CCN(c3ccc(O)cc3)CC2)C(=O)N1Cc1cccs1 (stereo not drawn) | 3 | 11 | 6 | -5 | 5 | . | .
CCN(CC)c1ccc(C(=O)NNC(=O)CCNC(=O)c2ccccc2)cc1 | 6 | . | -3 | . | 2 | . | .
CN(Cc1ccco1)S(=O)(=O)c1nnc(NC(=O)c2ccc(F)cc2)s1 | 1 | 15 | 37* | 5 | 15 | 25 | 7.4*
COC(=O)[C@]12C[C@H](CC(=O)N3CCCC3)C(=O)N(CCc3ccc(OC)c(OC)c3)C1=C[C@H](C(C)C)O[C@@H]2C1CC1 | . | . | -2 | . | . | . | .
COC(=O)[C@]12C[C@H](CC(=O)NCc3ccc(OC)c(OC)c3)C(=O)N(CCC3=CCCCC3)C1=C[C@H](COCc1ccccc1)O[C@@H]2C | -2 | . | 6 | . | -18 | . | .
CS(=O)(=O)C1=NN2C(=N)/C(=C\c3ccc(OC(=O)c4ccco4)cc3)C(=O)N=C2S1 | 2 | 12 | 31 | 13 | 5 | . | .
Cc1ccc(-n2c(SCC(=O)Nc3ccc(S(=O)(=O)Nc4cc(C)nc(C)n4)cc3)nnc2-c2cccs2)cc1 | . | . | 43* | . | . | 42* | 11*
COc1ccc(-c2ccc(CN3C(C(C)C)C(=O)N(Cc4cn(CCC5OCCCO5)nn4)CCS3(=O)=O)cc2)cc1OC (stereo not drawn) | 7 | . | 7 | . | -17 | . | .
Cc1nc(Nc2nc(CSc3nc4ccccc4[nH]3)cc(=O)[nH]2)nc2ccccc12 | 11 | 25 | 41* | 15 | 33 | 32 | 21*
Cc1ccc(S(=O)(=O)N2[C@@H](c3ccccc3)C(C(=O)O)=CC[C@H]2c2ccc(Cl)c(Cl)c2)cc1 | 1 | . | 61* | 22 | 31 | 81* | 48*
O=C(CSc1nc2[nH]c(=O)cc(O)c2s1)Nc1ccc(Cl)c(C(F)(F)F)c1 | -1 | . | 41* | . | -8 | 31 | 11*
O=C(/C=C/c1ccc2c(c1)OCO2)Nc1c(C(=O)O)[nH]c2ccccc12 | 0 | 22 | 45* | -3 | 8 | 38* | 13*
C=CCN(CC=C)S(=O)(=O)c1ccc(NC(=S)NC(=O)/C=C/c2ccc(C)cc2)cc1 | 1 | 0 | 3 | 17 | -7 | . | .
